Screening results as filed in PubChem BioAssay.
PP5 primary: PP5 phosphatase inhibitors, primary screen, biochemical, fluorescence. 0.18% of 320,000 active. Serine/threonine-protein phosphatase 5 (Homo sapiens), P53041. inhibition, % at 6.7 µM. AID 1987, 2009. purified PP5c, OMFP substrate fluorescence;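 active = inhibition above the campaign's mean inhibition across all tested compounds plus 3 SD, cut at about 9.5% in these data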;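 also: 0% = DMSO only and 100% = 100 µM cantharidin control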
PP1 counter: PP1-alpha phosphatase inhibitors, primary screen, counter-screen for PP5 inhibitor project, biochemical, fluorescence, OMFP substrate, single point; 0.9% of 320,000 active; inhibition, % at 6.7 µM; Serine/threonine-protein phosphatase PP1-alpha catalytic subunit (Homo sapiens), P62136; purified PP1alpha;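 active = inhibition above the mean inhibition of all tested compounds plus 3 SD, computed separately for each screening campaign, cut at about 15% in these data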
GSTO1 counter: inhibitors of recombinant GSTO1, primary screen, counter-screen for RBBP9 inhibitor project, biochemical, fluorescence polarization. Glutathione S-transferase omega-1 (Homo sapiens), P78417. activity-based probe fluorescence polarization. inhibition, % at 5.96 µM. 1.1% of 300,000 active. AID 1974, 2009;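 active = inhibition above the campaign mean inhibition plus 3 SD, cut at about 35% in these data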;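 also: 0% = GSTO1-1 with DMSO and 100% = wells lacking GSTO1-1 enzyme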
Apaf1 inhib: inhibitors of human Apaf-1 apoptosome, primary screen, biochemical, DEVD-Rh110 fluorescence, uHTS; Apoptotic protease-activating factor 1 (Homo sapiens), O14727; reconstituted apoptosome caspase-3 activity; inhibition, % at 20 µM; 0.71% of 330,000 active; AID 489030, 2010; active = inhibition of at least 40% at 20 µM;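 also: plate controls were DMSO wells for no effect and DEVD-CHO caspase inhibitor wells for full effect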
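System – cell-free apoptosome with Apaf-1, procaspase-3 and caspase-9 · Buffer or medium – pH 7.5 Hepes buffer with CHAPS, BSA, DTT · Also added – cytochrome c with DEVD-Rh110 · Times – 30 min compound preincubation, 50 min activation, room temperature · Technique – Rh110 fluorescence intensity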
TDP2 absorb: human TDP2 enzyme inhibitors, primary screen, biochemical, epi absorbance, recombinant enzyme; T5PNP hydrolysis, p-nitrophenol absorbance 415 nm; 0.34% of 370,000 active; inhibition, % at 12.8 µM; Tyrosyl-DNA phosphodiesterase 2 (Homo sapiens), O95551;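 active = inhibition above the mean of all tested compounds plus 3 SD, set per campaign, cut at about 25% in these data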;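 also: 0% = DMSO with enzyme and 100% = buffer with substrate but no TDP2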
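Test system: Human TDP2 enzyme | Reagent: 5 mM T5PNP | Compound dosing: 12.8 µM single point, 1% DMSO | Incubation: Enzyme reaction with compound for 2 h at 37 °C | Technique: p-Nitrophenol epi absorbance | Read-out: % inhibition relative to enzyme-containing and enzyme-free wells | Benchmarks: High control without enzyme, low control DMSO plus TDP2 | Replicates: Singlicate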
GSTO1 inh conf: GSTO1 inhibitor hit confirmation, counter-screen for RBBP9 inhibitor project, biochemical, fluorescence polarization, triplicate; shares compounds with GSTO1 counter; 54% of 2,400 active; inhibition, % at 5.96 µM; AID 2176, 2009; recombinant GSTO1, probe fluorescence polarization;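 active = inhibition above the primary screen's cutoff, its mean inhibition plus 3 SD, cut at about 35% in these data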;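 also: loss of polarization as inhibitors block binding of rhodamine sulfonate ester activity probe; 0% = GSTO1 with DMSO and 100% = wells lacking GSTO1 enzyme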
PP5 conf: PP5 phosphatase inhibitors, confirmation, biochemical, fluorescence, human. AID 2331, 2010. Purified PP5, fluorogenic phosphatase substrate. shares compounds with PP5 primary. inhibition, % at 6.7 µM. 22% of 460 active; in the data active = inhibition above about 9.5%
PP1 inh counter: PP1 phosphatase inhibitors, counter-screen for PP5 inhibitor project, biochemical, fluorescence, triplicate | inhibition, % at 6.7 µM | shares compounds with PP5 primary | 4% of 460 active | PP1 enzyme, fluorescent phosphatase substrate; in the data active = inhibition above about 16%
PP1 confirm: PP1 phosphatase inhibitors, confirmation, biochemical, fluorescence, OMFP substrate, triplicate | shares compounds with PP1 counter | purified PP1alpha | inhibition, % at 6.7 µM | 52% of 1,900 active | AID 2358, 2010;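 active = mean PP1 inhibition above a set limit taken from the earlier primary screen, cut at about 15% in these data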
PP5 inh counter: PP5 phosphatase inhibition by PP1 hits, confirmation, counter-screen for PP1 inhibitor project, biochemical, fluorescence, triplicate. shares compounds with PP1 counter. purified PP5c, OMFP fluorescence. 4% of 1,900 active. inhibition, % at 6.7 µM;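 active = mean PP5 inhibition over triplicate wells above about 9.5% taken from the earlier PP1 screen, limit read from the data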
Apaf-1 inh conf: Apaf-1 inhibitors, single-dose retest, confirmation, biochemical, fluorescence, DEVD-Rh110, 20 µM; shares compounds with Apaf1 inhib; reconstituted apoptosome, caspase-3 DEVD-Rh110 fluorescence; inhibition, % at 20 µM; 25% of 1,800 active; AID 504614, 2011;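 active = mean inhibition of at least 40% at 20 µM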;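 also: plate controls were DMSO wells for no effect and DEVD-CHO caspase inhibitor control wells for full effect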
Rh110 quench: Rh110 fluorescence interference by putative Apaf-1 inhibitors, confirmation, artefact control for Apaf-1 inhibitor project, biochemical, 20 µM; shares compounds with Apaf1 inhib; quenched caspase reaction; activation (fluorescence interference), % at 20 µM; 1,800 tested, under 10 active; AID 504615, 2011;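 active = signal rise of 40% or more at 20 µM, treated as a fluorescence artifact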
Apaf1 inh interf: fluorescence interference of Apaf-1 inhibitor hits, dose response, artefact control for Apaf-1 inhibitor project; shares compounds with Apaf1 inhib; fluorescence interference counterscreen, Apaf-1 assay format; IC50, µM; 460 tested, under 10 active; AID 588538, 2011; call rule not given here
Numbers without * were called inactive; . = no result given. In the library only some 2.1% were active in any assay of this set; here they are far more common.

SMILES	PP5 primary	PP1 counter	GSTO1 counter	Apaf1 inhib	TDP2 absorb	GSTO1 inh conf	others
O=C(c1ccc2nc(-c3ccco3)c(-c3ccco3)nc2c1)N1CCC2(CC1)OCCO2	-2	11	90*	56*	.	16	Apaf-1 inh conf=32;Rh110 quench=2
COCC(C)OC(=O)c1c(N)n(Cc2ccco2)c2nc3ccccc3nc12 (centres undefined)	1	2	59*	61*	6	18
N#CC1c2ccccc2-n2nncc2CN1C(=O)c1cccnc1 (centres undefined)	.	.	.	.	5	.
CCOc1ccccc1-n1c(O)c(C=Nc2ccc(N(CC)CC)cc2)c(=O)[nH]c1=O	12*	-3	54*	25	5	5	PP5 conf=0;PP1 inh counter=0
O=C1NC(=O)N(Cc2ccco2)C(=O)/C1=C/c1ccc(-c2cccc([N+](=O)[O-])c2)o1	1	33*	40*	8	.	27	PP1 confirm=16*;PP5 inh counter=-7
COC(=O)c1nc(-c2ccc3c(n2)C(=O)C(N)=C(OC)C3=O)c(N)c(-c2ccc(OC)c(OC)c2O)c1C	8	4	79*	89*	6	88*	Apaf-1 inh conf=100*;Rh110 quench=3;Apaf1 inh interf=>100
CN1OC[C@@H]2CN3C4(C[C@@H]21)c1ccccc1C3(c1ccccc1)c1ccccc14	.	.	.	.	-2	.
Cn1c(=O)[nH]c2nncnc2c1=O	-1	-3	29	68*	23	.	Apaf-1 inh conf=68*;Rh110 quench=-2;Apaf1 inh interf=>100
Cc1ccc(S(=O)(=O)N2CN3CCN(C3)C2)cc1	1	-2	2	-3	-5	.
CCCCNC(=O)c1c(N)n(Cc2ccc3c(c2)OCO3)c2nc3ccccc3nc12	0	-5	20	95*	19	.	Apaf-1 inh conf=31;Rh110 quench=5
COCCCNC(=O)c1c(NC(=O)c2ccccc2)n(Cc2ccccc2)c2nc3ccccc3nc12	5	0	16	33	-4	.
Clc1cc(Cl)cc(CN2Cc3cc(Br)ccc3-n3nncc3C2)c1	.	.	.	.	-12	.
CC(=O)c1ccc2c(c1)C1C(Cl)C(Sc3ccccc3[N+](=O)[O-])CC1C(C(=O)O)N2 (centres undefined)	3	5	5	.	6	.
O=C(CN1C(=O)[C@@H](Cc2c[nH]c3ccccc23)N=C(c2ccccc2)c2ccccc21)NC1CCCCC1	.	.	.	.	-3	.
COC(=O)C1=C(c2cccc(OCc3ccccc3)c2)C[C@@H]2CC[C@H]1N2C(=O)NCc1ccc(N(C)C)cc1	4	9	.	22	0	.
CCCCCn1c(N)c(C(=O)NCCN2CCOCC2)c2nc3ccccc3nc21	3	3	4	32	-13	.
CN1CC[C@@H]2CN[C@H](c3ccccc3Br)C[C@@H]21	.	.	.	.	2	.
O=[N+]([O-])c1ccc(NC2CCN(Cc3ccccc3)CC2)c2ccncc12	0	-3	-2	74*	7	.	Apaf-1 inh conf=21;Rh110 quench=9
CC(C)CCn1c(N)c(C(=O)OCC2CCCO2)c2nc3ccccc3nc21 (centres undefined)	4	3	88*	41*	4	6	Apaf-1 inh conf=18;Rh110 quench=0
O=C(N/N=C/c1c(O)n(Cc2ccc(F)cc2)c(=O)[nH]c1=O)c1ccccc1O	4	21*	1	7	-4	.	PP1 confirm=10;PP5 inh counter=-2
COc1ccc(S(=O)(=O)N2Cc3cnnn3-c3ccccc3C2C#N)cc1 (centres undefined)	.	.	.	.	5	.
Nc1c(C(=O)NCc2ccco2)c2nc3ccccc3nc2n1Cc1ccc(F)cc1	8	8	71*	89*	9	2	Apaf-1 inh conf=25;Rh110 quench=12
O=C1CC[C@@]2(O)[C@H]3Cc4ccc(O)c5c4[C@@]2(CCN3CC2CC2)C1O5 (some centres undefined)	.	.	.	.	-7	.
CCCCn1c(N)c(C(=O)NCc2cccs2)c2nc3ccccc3nc21	9	4	61*	85*	12	82*	Apaf-1 inh conf=24;Rh110 quench=9
CCOc1ccc(-n2c(O)c(N=Nc3c(C)n(C)n(-c4ccccc4)c3=O)c(=O)[nH]c2=O)cc1	-1	-1	21	0	3	.
SMILES	PP5 primary	PP1 counter	GSTO1 counter	Apaf1 inhib	TDP2 absorb	GSTO1 inh conf	others
NC(N)=N/N=C/c1cn(-c2ccccc2)nc1-c1cccs1	5	17*	-26	41*	-18	.	Apaf-1 inh conf=14;Rh110 quench=15
CCCCCn1c(=O)c(C(=O)Nc2ncccc2C)c(O)c2ccccc21	2	25*	2	12	-12	.	PP1 confirm=22*;PP5 inh counter=-3
N#Cc1ccc2nc(-c3ccc(CN4CCC(n5c(=O)[nH]c6cc(Cl)ccc65)CC4)cc3)c(-c3ccccc3)nc2c1	.	.	.	.	9	.
Nc1cc2nc3ccccc3nc2cc1N	1	5	56*	62*	12	41*	Apaf-1 inh conf=51*;Rh110 quench=-9;Apaf1 inh interf=>100
Cc1ccc(C(=O)NCCN2CCC3(CC2)C(=O)NCN3c2ccccc2)cc1	.	.	.	.	3	.
CCOC(=O)c1c(NC(=O)c2c(N)n(CCCOC)c3nc4ccccc4nc23)sc2c1CCCC2	1	-3	-7	-10	4	.
